Consider 26 compounds from ChEMBL document CHEMBL1128347, “Non-peptidic inhibitors of human leukocyte elastase. 4. Design, synthesis, and in vitro and in vivo activity of a series of beta-carbolinone-containing trifluoromethyl ketones” (J Med Chem, 1995).

One experiment concerns the target T1, Neutrophil elastase (Homo sapiens, UniProt P08246).
T1 sequence (P08246 whole entry): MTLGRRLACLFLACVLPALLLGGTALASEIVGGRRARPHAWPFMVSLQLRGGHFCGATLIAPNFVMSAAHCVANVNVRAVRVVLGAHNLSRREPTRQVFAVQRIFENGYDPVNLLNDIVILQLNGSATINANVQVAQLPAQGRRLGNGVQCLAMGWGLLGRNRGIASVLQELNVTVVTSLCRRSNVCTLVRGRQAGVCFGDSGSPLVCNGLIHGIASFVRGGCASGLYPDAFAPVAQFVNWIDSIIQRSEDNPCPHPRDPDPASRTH
The experiment is described as follows: In vitro inhibitory activity against human leukocyte elastase (HLE) mediated hydrolysis of the synthetic substrate MeO-Suc-Ala-Ala-Pro-Val-pNA.

In experiment [1] the target is T2, Chymotrypsinogen A (Bos taurus, UniProt P00766). The experiment is described as follows: Inhibitory activity against bovine chymotrypsin.
For experiment [2], the target named is T2, Chymotrypsinogen A. The experiment is described as follows: Inhibitory activity against bovine chymotrypsin; No inhibition at the highest concentration tested (>150 uM).
Experiment [3] is described as follows: Ratio of the Ki value towards bovine chymotrypsin to that of HLE. An outline of the steps: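 Selectivity ratio computed as Ki against bovine pancreatic chymotrypsin divided by Ki against human leukocyte elastase. The elastase Ki came from inhibition of enzyme-catalysed hydrolysis of the chromogenic substrate MeOSuc-Ala-Ala-Pro-Val-pNA.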
In the next experiment the target is T3, Cathepsin G (Homo sapiens, UniProt P08311).
T3 sequence (P08311 whole entry): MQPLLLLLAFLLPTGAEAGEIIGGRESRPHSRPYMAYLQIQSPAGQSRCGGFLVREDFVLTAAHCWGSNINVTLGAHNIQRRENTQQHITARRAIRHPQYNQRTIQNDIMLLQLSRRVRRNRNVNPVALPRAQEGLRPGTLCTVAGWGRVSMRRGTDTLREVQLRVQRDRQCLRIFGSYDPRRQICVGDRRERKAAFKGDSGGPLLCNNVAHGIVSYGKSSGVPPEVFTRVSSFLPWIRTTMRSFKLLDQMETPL
The experiment in a line: Inhibitory activity against human cathepsin G.

The next experiment concerns the target T4, Serine protease 1 (Bos taurus, UniProt P00760).
T4 sequence (P00760 whole entry): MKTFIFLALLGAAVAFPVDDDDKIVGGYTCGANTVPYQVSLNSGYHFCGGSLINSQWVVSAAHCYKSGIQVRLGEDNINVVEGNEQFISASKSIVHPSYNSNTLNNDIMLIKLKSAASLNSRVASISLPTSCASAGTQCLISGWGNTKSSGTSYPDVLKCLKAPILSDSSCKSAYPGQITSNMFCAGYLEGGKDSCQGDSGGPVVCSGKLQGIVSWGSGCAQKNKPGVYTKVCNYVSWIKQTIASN
The experiment is described as follows: Inhibitory activity against bovine trypsin; No inhibition at the highest concentration tested (400 uM).

Experiment [4] addresses T5, Angiotensin-converting enzyme (Oryctolagus cuniculus, UniProt P12822).
T5 sequence (P12822 whole entry): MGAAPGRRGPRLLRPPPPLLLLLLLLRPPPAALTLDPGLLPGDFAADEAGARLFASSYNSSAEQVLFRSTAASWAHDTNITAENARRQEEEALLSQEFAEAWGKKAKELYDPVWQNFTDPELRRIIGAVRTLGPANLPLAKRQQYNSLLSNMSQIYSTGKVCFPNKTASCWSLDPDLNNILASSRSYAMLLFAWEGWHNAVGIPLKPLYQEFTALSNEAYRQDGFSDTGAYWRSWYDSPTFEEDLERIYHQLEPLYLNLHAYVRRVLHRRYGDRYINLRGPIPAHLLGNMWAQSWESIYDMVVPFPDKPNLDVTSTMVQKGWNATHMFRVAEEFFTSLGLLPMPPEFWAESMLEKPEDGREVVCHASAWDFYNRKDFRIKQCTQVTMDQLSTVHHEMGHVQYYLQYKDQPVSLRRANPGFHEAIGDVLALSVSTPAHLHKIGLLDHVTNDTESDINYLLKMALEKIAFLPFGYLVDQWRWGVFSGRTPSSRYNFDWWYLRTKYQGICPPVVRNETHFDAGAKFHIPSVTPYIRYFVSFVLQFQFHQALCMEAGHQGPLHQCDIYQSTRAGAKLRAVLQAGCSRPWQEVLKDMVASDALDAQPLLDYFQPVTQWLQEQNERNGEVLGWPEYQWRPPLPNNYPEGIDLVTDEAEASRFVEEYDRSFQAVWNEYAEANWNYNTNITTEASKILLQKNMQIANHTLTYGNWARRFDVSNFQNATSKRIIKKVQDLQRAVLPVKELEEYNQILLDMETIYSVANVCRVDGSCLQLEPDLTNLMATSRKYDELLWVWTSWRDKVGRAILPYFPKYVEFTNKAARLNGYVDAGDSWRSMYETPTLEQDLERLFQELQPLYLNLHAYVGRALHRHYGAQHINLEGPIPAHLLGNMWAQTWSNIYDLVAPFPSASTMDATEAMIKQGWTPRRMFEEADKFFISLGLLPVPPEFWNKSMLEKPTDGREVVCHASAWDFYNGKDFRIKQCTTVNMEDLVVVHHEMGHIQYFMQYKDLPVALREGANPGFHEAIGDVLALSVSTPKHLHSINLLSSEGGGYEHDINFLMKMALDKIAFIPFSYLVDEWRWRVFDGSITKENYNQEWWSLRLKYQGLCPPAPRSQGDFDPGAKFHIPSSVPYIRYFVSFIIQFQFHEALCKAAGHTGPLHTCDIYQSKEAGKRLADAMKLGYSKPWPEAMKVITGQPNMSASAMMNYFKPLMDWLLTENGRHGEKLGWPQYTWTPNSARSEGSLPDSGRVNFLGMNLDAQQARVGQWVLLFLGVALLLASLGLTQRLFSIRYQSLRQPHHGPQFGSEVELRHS
The experiment in a line: Inhibitory activity against rabbit Angiotensin I converting enzyme.

A further experiment deals with T6, Papain (Carica papaya, UniProt P00784).
T6 sequence (P00784 whole entry): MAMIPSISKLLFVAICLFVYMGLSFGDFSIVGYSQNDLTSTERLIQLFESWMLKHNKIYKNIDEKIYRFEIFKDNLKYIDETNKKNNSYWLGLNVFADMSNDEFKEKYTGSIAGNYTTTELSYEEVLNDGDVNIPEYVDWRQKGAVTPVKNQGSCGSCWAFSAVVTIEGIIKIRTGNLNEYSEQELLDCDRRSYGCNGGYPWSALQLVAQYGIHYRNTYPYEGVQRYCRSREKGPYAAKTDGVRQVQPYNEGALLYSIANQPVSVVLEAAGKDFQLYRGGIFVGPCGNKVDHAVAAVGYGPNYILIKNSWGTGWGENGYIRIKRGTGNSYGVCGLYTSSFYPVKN
The experiment is described as follows: Inhibitory activity against papain; No inhibition at the highest concentration tested (400 uM).

For another experiment, the target named is Acetylcholinesterase (Electrophorus electricus, UniProt O42275). The experiment is described as follows: Inhibitory activity against electric eel Acetylcholinesterase; No inhibition at the highest concentration tested (400 uM).
A further experiment deals with Prothrombin (Homo sapiens, UniProt P00734). The experiment is described as follows: Inhibitory activity against human thrombin mediated hydrolysis of the synthetic substrate […]; No inhibition at the highest concentration tested (400 uM).

Chain of Acetylcholinesterase (O42275 whole entry): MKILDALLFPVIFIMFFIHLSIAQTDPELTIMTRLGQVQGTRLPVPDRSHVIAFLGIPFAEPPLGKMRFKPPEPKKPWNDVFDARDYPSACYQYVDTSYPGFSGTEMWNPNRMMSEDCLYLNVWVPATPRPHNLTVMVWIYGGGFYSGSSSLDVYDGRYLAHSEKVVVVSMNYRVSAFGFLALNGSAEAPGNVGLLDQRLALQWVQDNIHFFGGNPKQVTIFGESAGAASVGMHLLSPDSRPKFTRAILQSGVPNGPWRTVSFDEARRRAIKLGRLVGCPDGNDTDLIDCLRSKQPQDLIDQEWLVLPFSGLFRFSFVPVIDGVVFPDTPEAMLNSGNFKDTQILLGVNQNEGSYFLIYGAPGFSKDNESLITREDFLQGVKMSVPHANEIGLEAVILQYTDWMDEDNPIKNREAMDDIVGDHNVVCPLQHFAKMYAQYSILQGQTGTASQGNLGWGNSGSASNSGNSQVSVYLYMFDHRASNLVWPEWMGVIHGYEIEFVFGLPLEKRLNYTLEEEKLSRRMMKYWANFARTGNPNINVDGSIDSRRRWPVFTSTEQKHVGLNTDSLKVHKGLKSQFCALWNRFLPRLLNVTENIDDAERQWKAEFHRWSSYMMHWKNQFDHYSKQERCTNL

As a reminder, the Ki is the equilibrium dissociation constant of an inhibitor or competing ligand from its target. High values mean a looser hold on the target, low ones a stronger hold on the target. On Neutrophil elastase, `COC(=O)c1cccc2c3cc(-c4ccccc4)n(CC(=O)NC(C(=O)C(F)(F)F)C(C)C)c(O)c-3nc12` (configuration not stated) had a Ki of 130 nM. This lies in the sub-micromolar range.
Consider `COc1ccc2[nH]c3c(c2c1)CCN(CC(=O)NC(C(=O)C(F)(F)F)C(C)C)C3=O` (configuration not stated), for which, at Neutrophil elastase, the affinity corresponds to a Ki of 1100 nM.
On Neutrophil elastase, `CC(C)C(NC(=O)CN1CCc2c([nH]c3ccc(Cl)cc23)C1=O)C(=O)C(F)(F)F` (configuration not stated) returned a Ki of 1000 nM. This Ki and that of the compound before are within 1.5-fold of each other.
At Neutrophil elastase, `CCOC(=O)c1ccc2c3ccn(CC(=O)NC(C(=O)C(F)(F)F)C(C)C)c(O)c-3nc2c1` (configuration not stated) gave a Ki of 340 nM. This Ki lies about 2.9-fold lower than the previous one.
The same measure, in the same setting: the result for `CC(C)C(NC(=O)CN1CCc2c([nH]c3ccccc23)C1=O)C(=O)C(F)(F)F` (configuration not stated) reads 1100 nM.
Compound `CC(C)C(NC(=O)Cn1ccc2c3cc(Cl)ccc3nc-2c1O)C(=O)C(F)(F)F` (configuration not stated) came in with a Ki at Neutrophil elastase of 210 nM.
`CC(C)C(NC(=O)Cn1c(-c2ccccc2)cc2c3cccc(C(=O)O)c3nc-2c1O)C(=O)C(F)(F)F` (configuration not stated) registered a Ki at Chymotrypsinogen A [1] of 43000 nM.
Consider `CC(C)C(NC(=O)Cn1c(-c2ccccc2)cc2c3cccc(O)c3nc-2c1O)C(=O)C(F)(F)F` (configuration not stated), for which, at Neutrophil elastase, the Ki is 6.7 nM.
Consider `COc1ccc2nc3c(O)n(CC(=O)NC(C(=O)C(F)(F)F)C(C)C)ccc-3c2c1` (configuration not stated), for which affinity on Neutrophil elastase was put at a Ki of 350 nM.
Regarding `CC(C)C(NC(=O)Cn1ccc2c3ccccc3nc-2c1O)C(=O)C(F)(F)F` (configuration not stated), the Ki result was “No inhibition” on Chymotrypsinogen A [2] and 290 nM on Neutrophil elastase.
`COC(=O)Oc1cccc2c3cc(-c4ccccc4)n(CC(=O)NC(C(=O)C(F)(F)F)C(C)C)c(O)c-3nc12` (configuration not stated) displayed a Ki at Neutrophil elastase of 24 nM.
In the case of `CC(C)c1cc2c3cccc(C(=O)O)c3nc-2c(O)n1CC(=O)NC(C(=O)C(F)(F)F)C(C)C` (configuration not stated), the affinity on Neutrophil elastase, expressed as Ki, was 19 nM.
On the same count and under the same terms, as for `CC(C)C(NC(=O)Cn1c(-c2ccccc2)cc2c3cccc(OS(C)(=O)=O)c3nc-2c1O)C(=O)C(F)(F)F` (configuration not stated), the figure is 15 nM.
With `CC(C)C(NC(=O)Cn1ccc2c3ccc(C(=O)O)cc3nc-2c1O)C(=O)C(F)(F)F` (configuration not stated), on Neutrophil elastase, the Ki was determined as 510 nM.
Consider `CCOC(=O)c1cccc2c3ccn(CC(=O)NC(C(=O)C(F)(F)F)C(C)C)c(O)c-3nc12` (configuration not stated), for which the affinity on Neutrophil elastase corresponds to a Ki of 2500 nM.
For `COP(=O)(OC)c1ccc2nc3c(O)n(CC(=O)NC(C(=O)C(F)(F)F)C(C)C)c(-c4ccccc4)cc-3c2c1` (configuration not stated), the Ki at Neutrophil elastase amounted to 9.6 nM.
On the same count and under the same terms, the result for `CC(C)C(NC(=O)Cn1c(-c2ccccc2)cc2c3cccc(C=O)c3nc-2c1O)C(=O)C(F)(F)F` (configuration not stated) reads 4.9 nM.
As to `CC(C)C(NC(=O)Cn1c(-c2ccccc2)cc2c3cccc(C#N)c3nc-2c1O)C(=O)C(F)(F)F` (configuration not stated), the Ratio in experiment [3] was found to be 27. Moreover, the figures for the Ki at Neutrophil elastase and on Chymotrypsinogen A [1] were 6.6 nM and 180 nM, respectively.
The compound `CC(C)c1cc2c3cccc(C#N)c3nc-2c(O)n1CC(=O)NC(C(=O)C(F)(F)F)C(C)C` (configuration not stated) came in with an inhibition constant (Ki) at Neutrophil elastase of 28 nM.
For the compound `CC(C)c1cc2c3ccccc3nc-2c(O)n1CC(=O)NC(C(=O)C(F)(F)F)C(C)C` (configuration not stated), in experiment [3], the Ratio was determined as 20. For the same compound, the Ki on Neutrophil elastase was determined as 54 nM; at Chymotrypsinogen A [1], 1100 nM.
Consider `COc1cccc2c3cc(-c4ccccc4)n(CC(=O)NC(C(=O)C(F)(F)F)C(C)C)c(O)c-3nc12` (configuration not stated), for which, on Neutrophil elastase, the affinity, expressed as Ki, was 17 nM. That is a double-digit nanomolar value.
As to `CC(C)C(NC(=O)Cn1ccc2c3cccc(C(=O)O)c3nc-2c1O)C(=O)C(F)(F)F` (configuration not stated), the Ki is 130000 nM on Cathepsin G; “No inhibition” at Serine protease 1; 94000 nM in experiment [4]; “No inhibition” at Chymotrypsinogen A [2]; 22 nM on Neutrophil elastase; “No inhibition” at Papain. The Ki entry at Acetylcholinesterase and on Prothrombin was “No inhibition” each time.
In the case of `COP(=O)(OC)c1cccc2c3cc(-c4ccccc4)n(CC(=O)NC(C(=O)C(F)(F)F)C(C)C)c(O)c-3nc12` (configuration not stated), the Ratio in [3] came to 500. Moreover, the results for the Ki at Neutrophil elastase and at Chymotrypsinogen A [1] were 52 nM and 26000 nM, respectively.
`CC(C)C(NC(=O)CN1CCc2c([nH]c3c(C(=O)O)cccc23)C1=O)C(=O)C(F)(F)F` (configuration not stated) returned a Ki on Neutrophil elastase of 27 nM.
Turning to `CC(C)C(NC(=O)Cn1ccc2c3cccc(C(N)=O)c3nc-2c1O)C(=O)C(F)(F)F` (configuration not stated), on Neutrophil elastase, the Ki worked out at 730 nM.
On to `CC(C)C(NC(=O)Cn1c(-c2ccccc2)cc2c3ccccc3nc-2c1O)C(=O)C(F)(F)F` (configuration not stated), for which the Ratio in experiment [3] was found to be 70. In addition, the inhibition constant Ki was determined as 6.1 nM on Neutrophil elastase and 430 nM on Chymotrypsinogen A [1].
